The text below walks through data of ChEMBL document CHEMBL4152358, “In vitro and in vivo anti-inflammatory properties of imine resveratrol analogues” (Bioorg Med Chem, 2018).

For data set [1], the system named is RAW264.7. Put plainly: Immunomodulatory activity in LPS-stimulated mouse RAW264.7 cells assessed as decrease in CD80 expression at 50 uM incubated with LPS for 1 hr followed by compound addition measured after 24 hrs by flow cytometry. Format: functional, cell-based. The essentials: (§1)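 RAW 264.7 cells (4 x 10⁵/well, triplicate) given E. coli LPS 1 µg/mL for 1 h, then treated at 50 µM for 24 h. Cells Fc-blocked with anti-CD16/32 and stained with FITC anti-CD80, anti-CD86 or anti-MHC II (I-A^b). Two independent experiments.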
On the technique in general: A flow cytometer gives signals particle by particle.

Data set [2] deals with Mus musculus. As to the kind of experiment: Inhibition of IL-6 production in ear tissue of croton oil-induced Balb/c mouse ear edema model at 0.1 mg/ear administered topically immediately post croton oil treatment by ELISA. Format: functional, organism-based. The procedure, abridged:
(§2)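 Half of each ear plug from the 4 h croton oil edema test (topical 0.1 mg/ear) was homogenized in extraction buffer (BSA 0.5%, PMSF 0.1%, […], EDTA 10mM, aprotinin 20kIU/ml) and spun at 440g for 15 min at 4 °C. IL-1β, IL-6 or CCL-2 in the supernatant measured by ELISA.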

The test system of data set [3] is Mus musculus. As to the kind of experiment: Effect on IL-1beta production in ear tissue of croton oil-induced Balb/c mouse ear edema model at 0.1 mg/ear administered topically immediately post croton oil treatment by ELISA. Format: functional, organism-based. The essentials: as §2
In data set [4] the test system is RAW264.7. Put plainly: Antiinflammatory activity in mouse RAW264.7 cells assessed as inhibition of LPS/IFNgamma-induced NO production at 50 uM incubated with LPS/IFNgamma for 1 hr followed by compound addition measured after 48 hrs by Griess assay relative to control. Format: functional.
Data set [5] deals with Mus musculus. Put plainly: Antiinflammatory activity in Balb/c mouse ear edema model assessed as inhibition of croton oil-induced ear edema at 0.1 mg/ear administered topically immediately post croton oil treatment and measured after 4 hrs relative to control. Type of data set: functional. The procedure, abridged: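 Female Balb/c mice 8–10 weeks old (n = 6/group). 20 µL of 2.5% v/v croton oil applied to the inner surface of the right ear, acetone vehicle to the left. Treatment given topically straight after, 0.1 mg/ear in 20 µL, with acetone as negative control. Killed at 4 h and 6 mm plugs taken from both ears. Edema read as right minus left ear plug weight, mean S.D.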

Another data set concerns J774.A1. Put plainly: Antiinflammatory activity in mouse J774A.1 cells assessed as inhibition of LPS-induced IL-1beta production by measuring IL-1beta levels incubated with LPS for 1 hr followed by compound addition measured after 24 hrs by ELISA (reference value: 382.3 +/- 50 pg/ml). Type of data set: functional. For orientation: In an ELISA, binding on a coated surface is turned into a signal by an enzyme label.

The test system of data set [6] is RAW264.7. Put plainly: Antiinflammatory activity in mouse RAW264.7 cells assessed as inhibition of LPS-induced IL-6 production by measuring IL-6 levels incubated with LPS for 1 hr followed by compound addition measured after 48 hrs by ELISA (reference value: 2.9 +/- 0.3 ng/ml). Type of data set: functional.
Data set [7] concerns RAW264.7. As to the kind of experiment: Antiinflammatory activity in mouse RAW264.7 cells assessed as inhibition of LPS-induced IL-12 production by measuring IL-12 levels incubated with LPS for 1 hr followed by compound addition measured after 48 hrs by ELISA (reference value: 4839.2 +/- 2.2 pg/ml). Type of data set: functional.
Data set [8] deals with Mus musculus. Put plainly: Inhibition of CCL-2 production in ear tissue of croton oil-induced Balb/c mouse ear edema model at 0.1 mg/ear administered topically immediately post croton oil treatment by ELISA. Type of data set: functional, organism-based. The essentials:
as §2

Data set [9] has as its system Mus musculus. Put plainly: Antiinflammatory activity in croton oil-induced Balb/c mouse ear edema model assessed as inhibition of leucocyte infiltration at 0.1 mg/ear administered topically immediately post croton oil treatment and measured after 4 hrs by hematoxylin and eosin staining based light microscopic method. Format: functional, organism-based. The essentials: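 Ear plugs from the 4 h croton oil edema test in Balb/c mice were fixed 24 h in 70% ethanol, kept in 10% formalin, paraffin-embedded and cut at 4 µm. Sections stained with H&E and leucocyte infiltration judged qualitatively by light microscopy at 400x.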

In data set [10] the test system is RAW264.7. Put plainly: Immunomodulatory activity in LPS-stimulated mouse RAW264.7 cells assessed as decrease in MHC-2 expression at 50 uM incubated with LPS for 1 hr followed by compound addition measured after 24 hrs by flow cytometry. Type of data set: functional, cell-based. The essentials: as §1
The subject of data set [11] is RAW264.7. As to the kind of experiment: Antiinflammatory activity in mouse RAW264.7 cells assessed as inhibition of LPS-induced CCL-2 production by measuring CCL-2 levels incubated with LPS for 1 hr followed by compound addition measured after 48 hrs by ELISA (reference value: 12.73 +/- 0.10 ng/ml). Type of data set: functional.
Another data set concerns Murine T-cell line. As to the kind of experiment: Antiproliferative activity against Con-A-induced T cells isolated from splenocytes of C57/BL6 mouse at 50 uM incubated with Con-A for 1 hr followed by compound addition measured after 72 hrs by MTT assay. Format: functional, cell-based. The essentials:
(§3)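 C57BL/6 splenocytes (1x10⁵/well) cultured in RPMI 1640 with 10% FBS. Stimulated 1 h with Con A 5 µg/mL (T cells) or E. coli LPS 1 µg/mL (B cells) at 37°C, 5% CO₂. Treated at 50 µM and cultured 72 h more, then read by MTT. Expressed as % proliferation relative to untreated stimulated cells.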
On the technique in general: Tetrazolium assays rely on reduction of a dye to a coloured formazan, in cell work by metabolically active cells.

Data set [12] relates to RAW264.7. As to the kind of experiment: Antiinflammatory activity in mouse RAW264.7 cells assessed as inhibition of LPS-induced TNFalpha production by measuring TNFalpha levels incubated with LPS for 1 hr followed by compound addition measured after 48 hrs by ELISA (reference value: 58.6 +/- 7.4 ng/ml). Format: functional.
Data set [13] deals with Mus musculus. As to the kind of experiment: Inhibition of myeloperoxidase activity in ear tissue of croton oil-induced Balb/c mouse ear edema model at 0.1 mg/ear administered topically immediately post croton oil treatment by spectrophotometric method. Format: functional, organism-based. The essentials: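 Ear tissue homogenized in PBS and the pellet resuspended in 0.5% HTAB, then given 3 freeze/thaw cycles. Cleared supernatant mixed 1:1 with 6 mM o-phenylenediamine in 10 mM citrate pH 4.5, with 20% H₂O₂ added. Stopped after 15 min with 1 M H₂SO₄ and read spectrophotometrically.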

The test system of data set [14] is RAW264.7. As to the kind of experiment: Immunomodulatory activity in LPS-stimulated mouse RAW264.7 cells assessed as decrease in CD86 expression at 50 uM incubated with LPS for 1 hr followed by compound addition measured after 24 hrs by flow cytometry. Format: functional, cell-based. The essentials:
as §1

A short description of data set [15]: Antioxidant activity assessed as DPPH radical scavenging activity after 30 mins by spectrophotometric method. Format: functional. The procedure, abridged: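 Left 30 min at room temperature in the dark and absorbance read at 510 nm. IC50 taken graphically from the linear range of the concentration versus scavenging plot. Run twice, each in triplicate.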
Another data set concerns B-cell line. Put plainly: Antiproliferative activity against LPS-induced B cells isolated from splenocytes of C57/BL6 mouse at 50 uM incubated with LPS for 1 hr followed by compound addition measured after 72 hrs by MTT assay. Format: functional, cell-based. The essentials:
as §3

The test system of data set [16] is RAW264.7. As to the kind of experiment: Antiinflammatory activity in mouse RAW264.7 cells assessed as inhibition of LPS/IFNgamma-induced NO production by measuring NO levels incubated with LPS/IFNgamma for 1 hr followed by compound addition measured after 48 hrs by Griess assay (reference value: 55 +/- 2.6 microM). Format: functional.
The test system of data set [17] is RAW264.7. Put plainly: Cytotoxicity against mouse RAW264.7 cells assessed as reduction in cell viability at >= 100 uM after 48 hrs by MTT assay. Format: cell-based. Particulars: raw264.7, 48 h.
Data set [18] relates to RAW264.7. As to the kind of experiment: Cytotoxicity against mouse RAW264.7 cells assessed as reduction in cell viability at 50 uM after 48 hrs by MTT assay. Format: cell-based. Particulars: raw264.7, 48 h. The procedure, abridged: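 RAW264.7 cells seeded at 2 x 10⁵/well and grown 24 h, then exposed to 25 or 50 µM (ethanol ≤1%) for 48 h. MTT 0.5 mg/mL added for 2 h at 37 °C, formazan dissolved in DMSO, OD read at 595 nm. Viability given relative to untreated control, mean SD.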

Active and inactive are the calls of the source. The calls are words filed in the database; no cut-off is given here.

For `Oc1ccc(/C=C/c2cc(O)cc(O)c2)cc1` [RESVERATROL], the outcome with RAW264.7 [1], in the data set with Murine T-cell line, in the data set on RAW264.7 [14] and in the data set with B-cell line was Active. Moreover, the inhibition entry in the data set with Mus musculus [2] and in the data set with Mus musculus [8] was “inactive” each time. Further, the outcome with Mus musculus [3] and with RAW264.7 [10] was inactive. For the same compound, the inhibition at 50 µM in the data set on RAW264.7 [4] stood at 25%. In the data set on Mus musculus [5], the “inhibition (INH)” value turned out to be 40%. The Activity in the data set with J774.A1 amounted to 159.7 pg/mL; with RAW264.7 [6], 1.6 ng/mL; with RAW264.7 [7] it was 1036 pg/mL; with RAW264.7 [11], 6.6 ng/mL; with RAW264.7 [12] it was 31 ng/mL; in the data set on RAW264.7 [16], 44.5 µM. Besides, the Activity entry in the data set on RAW264.7 [17] was “Toxic”; in the data set with RAW264.7 [18], “Non-Toxic”. The “inhibition of leucocyte infiltration (qualitative)” value in the data set with Mus musculus [9] was “Active”. For the same compound, the inhibition entry in the data set on Mus musculus [13] was “Active”. The half-inhibitory concentration (IC50) in data set [15] is 65.6 µM.

One may read the inhibition as the relative decrease from the control value, in per cent. The IC50 is the concentration at which inhibition is half-maximal.
